Results on two molecules are retold here after publication PMC6396672 (OncoTargets and therapy, 2019).

For data set [1], the system named is MHCC97-H tumors. Kind of data set: In vivo antitumor effect, subcutaneous tumor model. The settings on record: nude mice. An outline of the steps:
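Nude (T-cell-deficient) mice, aged 4–6 weeks, were injected subcutaneously with 1×10^6 MHCC97-H cells per animal. Treatment started 3–4 days after injection: sorafenib 2 mg/kg given orally every 2 days, ten doses over 21 days. Mice were then harvested and tumour volumes or weights measured. Inhibition rates were calculated from tumour volume or weight.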

Data set [2] concerns PXR. The settings on record: MHCC97-H cells, dose-dependent.
The subject of data set [3] is EMT-related genes in MHCC97-H cells. Kind of data set: qPCR of EMT-related genes. Format: cell-based. Conditions: ARQ-197 at IC25 concentration. In short, it runs like this:
(§1)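 Total RNA from treated HCC cells was extracted and reverse transcribed. Target mRNAs were measured by real-time qPCR with gene-specific primers and normalised to β-actin mRNA. EMT targets were E-cadherin, N-cadherin and vimentin; MDR targets were CYP3A4, MDR-1 and UGT1A9.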

Data set [4] has as its system LM-3 cells. Kind of data set: MTT assay, cell survival. The format is cell-based. An outline of the steps:
(§2)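 Compounds were dissolved in DMSO and diluted in DMEM. Cells were treated at 0.01, 0.03, 0.1, 0.3, 1, 3 and 10 μmol/L, and viability was read by MTT. Inhibition rates were calculated, and IC25, IC50 and ICmax were derived by curve fitting.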

The subject of data set [5] is ETS-1. Kind of data set: Gene reporter luciferase assay EBS-Luc. The format is cell-based. Conditions: MHCC97-H cells, dose-dependent.
Data set [6] deals with MHCC97-H cells. In words: MTT assay, cell survival. Format: cell-based. Conditions: for IC50: Homo sapiens, MHCC97H. In short, it runs like this:
as §2

The subject of data set [7] is HepG2 cells. Kind of data set: MTT assay, cell survival. The format is cell-based. The settings on record: for IC50: Homo sapiens. In short, it runs like this:
as §2

In data set [8] the test system is MDR-related genes in MHCC97-H cells. Kind of data set: qPCR of MDR-related genes. The format is cell-based. The settings on record: ARQ-197 at IC25 concentration. In short, it runs like this: as §1
(In qPCR the cycle at which signal appears reflects the starting amount.)

Data set [9] deals with L-02 cells. In words: MTT assay, cell survival. Format: cell-based. In short, it runs like this:
as §2
(Tetrazolium dyes change colour on reduction, which living cells bring about.)

Data set [10] concerns MHCC97-L cells. In words: MTT assay, cell survival. The format is cell-based. The settings on record: for IC50: MHCC97L. An outline of the steps: as §2
Data set [11] is described as follows: Clearance of sorafenib in cultured cells by LC-MS/MS. Format: in vitro ADME. Conditions: human, HepG2 cells (cultured HCC cells), Half-life of sorafenib (t1/2). An outline of the steps:
(§3)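 Cultured human HCC cells (with or without the co-treatment or siRNA named in the line) were exposed to sorafenib at 1 μmol/L for 12 hours, then harvested at set time points. Samples were extracted with acetonitrile, and the remaining sorafenib was quantified by LC-MS/MS. Half-life (t1/2) was calculated from the decline over time.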

Assay in data set [12]: as above
The format is in vitro ADME. Conditions: human, MHCC97-H cells (cultured HCC cells), Half-life of sorafenib (t1/2). An outline of the steps: as §3

Assay in data set [13]: as above
The settings on record: human, MHCC97-L cells (cultured HCC cells), Half-life of sorafenib (t1/2). The format is in vitro ADME. An outline of the steps: as §3

Data set [14] relates to subcutaneous LM-3 tumors. Kind of data set: Clearance of sorafenib in subcutaneous tumor by LC-MS/MS. The format is in vivo, nude mice. The settings on record: LM-3 subcutaneous tumor, ETS-1 siRNA. An outline of the steps:
(§4)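 Nude mice (T-cell deficient, 4–6 weeks) carried subcutaneous tumours grown from injected HCC cells; siRNA sequences were described in earlier work. Sorafenib solution was injected into the tumours, and tissue was harvested at set time points. Samples were extracted with acetonitrile, and residual sorafenib was quantified by LC-MS/MS. t1/2 was obtained by curve fitting.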

For data set [15], the system named is subcutaneous MHCC97-H tumors. The description is as above. The format is in vivo, nude mice. The settings on record: PXR siRNA +siRNA. An outline of the steps: as §4
A short description of data set [16]: Clearance of sorafenib in cultured cells by LC-MS/MS. Format: in vitro ADME. Conditions: human, LM-3 cells (cultured HCC cells), Half-life of sorafenib (t1/2), LM-3 cultured cells. In short, it runs like this: as §3

Read-outs that look alike come from different tables or passages of the source.

As usually defined, the IC50 is the midpoint of a concentration-inhibition curve. For `O=C1NC(=O)[C@@H](c2cn3c4c(cccc24)CCC3)[C@@H]1c1c[nH]c2ccccc12` [ARQ-197], the “effect of ARQ-197 on the antitumor effect of sorafenib in vivo” value in data set [1] (3 mg/kg ARQ-197 + 2 mg/kg sorafenib compared to sorafenib alone, MHCC97-H tumors) is reported as “significantly enhanced the antitumor effect of sorafenib”. Also, the “subcutaneous growth of MHCC97-H tumors” value in data set [1] (3 mg/kg ARQ-197, oral, compared to vehicle controls) is recorded as “inhibited the subcutaneous growth of MHCC97-H tumors”. Moreover, the “luciferase activity of DR3-Luc reporter” value in data set [2] was “inhibited”. For the same molecule, the “expression of E-cadherin (mRNA)” value in [3] is “enhanced”. In addition, the “expression of N-cadherin (mRNA)” value in data set [3] is given as “decreased”. Also, the “expression of vimentin (mRNA)” value in data set [3] is reported as “decreased”. Further, the IC50 in [4] (LM3, read-out: IC50 values, LM-3, MTT) came to 670 ± 160 nM; in data set [6] (read-out: IC50 values, MHCC97-H, MTT), 760 ± 220 nM; in data set [7] (HepG2, read-out: IC50 values, HepG2, MTT), 1990 ± 470 nM; in data set [9] (Homo sapiens, L02, read-out: IC50 values), 7590 ± 780 nM; in data set [10] (read-out: IC50 values, MHCC97-L, MTT), 4630 ± 930 nM. Besides, the IC25 values came to 80 ± 20 nM in data set [4] (LM-3, MTT); 90 ± 10 nM in data set [6] (MHCC97-H, MTT); 230 ± 70 nM in data set [7] (HepG2, MTT); 3440 ± 240 nM in data set [9] (L-02, MTT); 1290 ± 520 nM in data set [10] (MHCC97-L, MTT). Besides, the “ICmax values (maximum action concentration)” value in [4] (LM-3, MTT) turned out to be 4.62 ± 0.80 µmol/L; in [6] (MHCC97-H, MTT), 3.56 ± 0.65 µmol/L; in data set [7] (HepG2, MTT) it was 9.55 ± 0.57 µmol/L. In data set [5], the “luciferase activity of EBS-Luc reporter” value is recorded as “inhibited”. Moreover, the “expression of Cyp3a4 (mRNA)” value in data set [8] is “decreased”. Besides, the “expression of Mdr-1 (mRNA)” value in data set [8] is “decreased”. Also, the “expression of Ugt1a9 (mRNA)” value in [8] is “decreased”.
In general, half-life refers to the time needed for the level to fall by half in the phase considered. A high value points to slow decline. In the case of `CNC(=O)c1cc(Oc2ccc(NC(=O)Nc3ccc(Cl)c(C(F)(F)F)c3)cc2)ccn1` [sorafenib], the half-life at 1 μmol/L was 12.5 ± 0.62 h in [11] (ARQ-197); 9.62 ± 0.82 h in [11] (solvent control); 13.6 ± 0.65 h in data set [12] (ARQ-197); 13.8 ± 0.84 h in data set [12] (ETS-1 siRNA); 13.5 ± 0.23 h in [12] (ETS-1 siRNA +ARQ-197); 17.7 ± 0.91 h in data set [12] (PXR siRNA). Moreover, the half-life at 1 μmol/L was 17.6 ± 0.88 h in [12] (PXR siRNA +siRNA); 9.08 ± 0.43 h in [12] (solvent control); 12.6 ± 0.18 h in data set [13] (ARQ-197); 10.2 ± 0.51 h in data set [13] (solvent control); 14.4 ± 0.67 h in data set [16] (ARQ-197); 15.6 ± 0.46 h in data set [16] (ETS-1 siRNA). Besides, the half-life at 1 μmol/L in [16] (ETS-1 siRNA +ARQ-197) is 15.2 ± 0.18 h; in [16] (PXR siRNA), 18 ± 0.25 h; in data set [16] (PXR siRNA +siRNA), 18.4 ± 0.67 h; in [16] (solvent control), 9.93 ± 0.57 h. For the same molecule, the concentration for half-maximal inhibition (IC50) in data set [4] (LM3, read-out: IC50 values of sorafenib, LM-3, solvent control) was 1290 ± 250 nM; in [6] (read-out: IC50 values of sorafenib, MHCC97-H, solvent control), 1390 ± 460 nM; in data set [7] (HepG2, read-out: IC50 values of sorafenib, HepG2, solvent control), 1680 ± 420 nM; in data set [10] (read-out: IC50 values of sorafenib, MHCC97-L, ARQ-197), 970 ± 390 nM; in data set [10] (read-out: IC50 values of sorafenib, MHCC97-L, solvent control), 2730 ± 400 nM. The “Half-life of sorafenib (t1/2)” value in data set [14] amounted to 39.45 ± 0.74 h; in data set [15], 40.13 ± 0.83 h.
